Test results published in ChEMBL document CHEMBL3734708, “Synthesis, cytotoxicity and antiviral evaluation of new series of imidazo[4,5-g]quinoline and pyrido[2,3-g]quinoxalinone derivatives” (Eur J Med Chem, 2015).

tested on: not listed separately; assay: Cytotoxicity against human MT4 cells assessed as reduction in cell proliferation after 96 hrs by MTT assay; assay type: cell-based; details: not given
Outline: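 MT-4 cells in exponential growth seeded at 1 × 10^5 cells/mL in RPMI-1640 with 10% FBS and penicillin/streptomycin. Cultured with serial compound dilutions at 37 °C, 5% CO2. MTT viability after 96 h. CC50 by linear regression against untreated controls. Mean of three independent determinations.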

Row | Compound | CC50 at 96 h
1 | COc1nc2cc3cccnc3c(Cl)c2nc1C(C)C | > 100 µM
2 | CCn1c(=O)c(-c2ccccc2)nc2c(Cl)c3ncccc3cc21 | > 100 µM
3 | CCOc1nc2cc3cccnc3c(Cl)c2nc1-c1ccccc1 | > 100 µM
4 | COc1nc2cc3cccnc3c(Cl)c2nc1-c1ccccc1 | > 100 µM
5 | O=c1c(Cc2ccccc2)nc2cc3cccnc3c(Cl)c2n1C1CCCCC1 | 34 µM

tested on: Human immunodeficiency virus 1; assay: Antiviral activity against HIV-1 3B infected in human MT4 cells assessed as protection against virus-induced cytopathic effect after 4 days by MTT assay; assay type: functional, organism-based; details: Human immunodeficiency virus 1, 3B, MT4, 96 h
Outline: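 MT-4 cells (1 × 10^4/well in RPMI) with or without serial compound dilutions, infected with HIV-1 at 100 CCID50 (m.o.i. 0.01). After 4 days at 37 °C, protection from cytopathogenicity read by MTT. EC50 by linear regression versus untreated controls; mean of three independent determinations.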

Row | Compound | EC50
6 | COc1nc2cc3cccnc3c(Cl)c2nc1C(C)C | > 100 µM
7 | CCn1c(=O)c(-c2ccccc2)nc2c(Cl)c3ncccc3cc21 | > 100 µM
8 | CCOc1nc2cc3cccnc3c(Cl)c2nc1-c1ccccc1 | > 100 µM
9 | COc1nc2cc3cccnc3c(Cl)c2nc1-c1ccccc1 | > 100 µM
10 | O=c1c(Cc2ccccc2)nc2cc3cccnc3c(Cl)c2n1C1CCCCC1 | > 34 µM

tested on: not listed separately; assay: Cytotoxicity against MDBK cells assessed as reduction in cell viability after 72 hrs by MTT assay; assay type: cell-based, Bos taurus; details: cattle
Outline: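 MDBK cells seeded at 6 × 10^5 cells/mL in MEM-E with L-glutamine, 1 mM sodium pyruvate, kanamycin and 10% horse serum. Mock-infected cultures held with serial compound dilutions at 37 °C, 5% CO2. MTT viability read after 72 h. 50% cytotoxic concentration from linear regression as % of untreated controls. Three independent determinations.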

Row | Compound | CC50 at 72 h
11 | COc1nc2cc3cccnc3c(Cl)c2nc1C(C)C | > 100 µM
12 | CCn1c(=O)c(-c2ccccc2)nc2c(Cl)c3ncccc3cc21 | > 100 µM
13 | CCOc1nc2cc3cccnc3c(Cl)c2nc1-c1ccccc1 | > 100 µM
14 | COc1nc2cc3cccnc3c(Cl)c2nc1-c1ccccc1 | > 100 µM
15 | O=c1c(Cc2ccccc2)nc2cc3cccnc3c(Cl)c2n1C1CCCCC1 | > 100 µM

tested on: Bovine viral diarrhea virus 1; assay: Antiviral activity against BVDV NADL ATCC VR-534 infected in MDBK cells assessed as protection against virus-induced cytopathic effect after 3 or 4 days by MTT assay; assay type: functional, organism-based; details: Bovine viral diarrhea virus isolates and strains, NADL ATCC VR-534, MDBK
Outline: (§1)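 BHK-21 (YFV, Reo-1) or MDBK (BVDV) cells seeded at 5 × 10^4 or 3 × 10^4 cells/well and grown overnight to confluence. Monolayers infected at m.o.i. 0.01 in maintenance medium (MEM-Earle, 0.5% inactivated FBS). Serial compound dilutions added 2 h after infection; 37 °C for 3-4 days. Viability read by MTT. EC50 by linear regression versus untreated controls; mean of three determinations.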

Row | Compound | EC50
16 | COc1nc2cc3cccnc3c(Cl)c2nc1C(C)C | > 100 µM
17 | CCn1c(=O)c(-c2ccccc2)nc2c(Cl)c3ncccc3cc21 | > 100 µM
18 | CCOc1nc2cc3cccnc3c(Cl)c2nc1-c1ccccc1 | 73 µM
19 | COc1nc2cc3cccnc3c(Cl)c2nc1-c1ccccc1 | 4 µM
20 | O=c1c(Cc2ccccc2)nc2cc3cccnc3c(Cl)c2n1C1CCCCC1 | 5 µM

tested on: not listed separately; assay: Cytotoxicity against BHK21 cells assessed as reduction in cell viability after 72 hrs by MTT assay; assay type: cell-based, Mesocricetus auratus, BHK-21; details: hamster
Outline: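 BHK cells seeded at 1 × 10^6 cells/mL in MEM-E with L-glutamine, 1 mM sodium pyruvate, kanamycin and 10% FBS. Mock-infected cells exposed to serial dilutions of compound at 37 °C, 5% CO2, run in parallel with the antiviral assays. Viability by MTT at 72 h. CC50 by linear regression vs untreated controls. Mean of three independent determinations.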

Row | Compound | CC50 at 72 h
21 | COc1nc2cc3cccnc3c(Cl)c2nc1C(C)C | > 100 µM
22 | CCn1c(=O)c(-c2ccccc2)nc2c(Cl)c3ncccc3cc21 | > 100 µM
23 | CCOc1nc2cc3cccnc3c(Cl)c2nc1-c1ccccc1 | > 100 µM
24 | COc1nc2cc3cccnc3c(Cl)c2nc1-c1ccccc1 | > 100 µM
25 | O=c1c(Cc2ccccc2)nc2cc3cccnc3c(Cl)c2n1C1CCCCC1 | 20 µM

tested on: Yellow fever virus; assay: Antiviral activity against YFV 17-D vaccine (Stamaril Pasteur J07B01) infected in BHK21 cells assessed as protection against virus-induced cytopathic effect after 3 or 4 days by MTT assay; assay type: functional, organism-based; details: BHK-21; outline: as §1

Row | Compound | EC50
26 | COc1nc2cc3cccnc3c(Cl)c2nc1C(C)C | > 100 µM
27 | CCn1c(=O)c(-c2ccccc2)nc2c(Cl)c3ncccc3cc21 | > 100 µM
28 | CCOc1nc2cc3cccnc3c(Cl)c2nc1-c1ccccc1 | > 100 µM
29 | COc1nc2cc3cccnc3c(Cl)c2nc1-c1ccccc1 | > 100 µM
30 | O=c1c(Cc2ccccc2)nc2cc3cccnc3c(Cl)c2n1C1CCCCC1 | > 20 µM

tested on: Mammalian orthoreovirus 1; assay: Antiviral activity against Reovirus 1 ATCC VR- 214 infected in BHK21 cells assessed as protection against virus-induced cytopathic effect after 3 or 4 days by MTT assay; assay type: functional, cell-based; details: Mammalian orthoreovirus 1, ATCC VR- 214, BHK-21; outline: as §1

Row | Compound | EC50
31 | COc1nc2cc3cccnc3c(Cl)c2nc1C(C)C | > 100 µM
32 | CCn1c(=O)c(-c2ccccc2)nc2c(Cl)c3ncccc3cc21 | > 100 µM
33 | CCOc1nc2cc3cccnc3c(Cl)c2nc1-c1ccccc1 | > 100 µM
34 | COc1nc2cc3cccnc3c(Cl)c2nc1-c1ccccc1 | 21 µM
35 | O=c1c(Cc2ccccc2)nc2cc3cccnc3c(Cl)c2n1C1CCCCC1 | > 20 µM

tested on: not listed separately; assay: Cytotoxicity against african green monkey Vero 76 cells assessed as reduction in cell viability after 48 to 96 hrs by MTT assay; assay type: cell-based; details: chlorocebus sabaeus
Outline: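 Vero-76 cells plated at 4 × 10^5 cells/mL in D-MEM with L-glutamine, kanamycin and 10% FBS. Incubated with serial dilutions of test compounds at 37 °C, 5% CO2 for 48-96 h. Viability by MTT. CC50 by linear regression relative to untreated cells. Mean of three independent runs.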

Row | Compound | CC50
36 | COc1nc2cc3cccnc3c(Cl)c2nc1C(C)C | > 100 µM
37 | CCn1c(=O)c(-c2ccccc2)nc2c(Cl)c3ncccc3cc21 | 60 µM
38 | CCOc1nc2cc3cccnc3c(Cl)c2nc1-c1ccccc1 | 50 µM
39 | COc1nc2cc3cccnc3c(Cl)c2nc1-c1ccccc1 | > 100 µM
40 | O=c1c(Cc2ccccc2)nc2cc3cccnc3c(Cl)c2n1C1CCCCC1 | 20 µM

tested on: Coxsackievirus B5; assay: Antiviral activity against CVB-5 virus Faulkner ATCC VR-185 infected in african green monkey Vero-76 cells after 3 days by plaque reduction assay; assay type: functional, organism-based; details: Enterovirus B, Faulkner ATCC VR-185, Vero 76, 72 h

Row | Compound | EC50
41 | COc1nc2cc3cccnc3c(Cl)c2nc1C(C)C | > 100 µM
42 | CCn1c(=O)c(-c2ccccc2)nc2c(Cl)c3ncccc3cc21 | > 60 µM
43 | CCOc1nc2cc3cccnc3c(Cl)c2nc1-c1ccccc1 | > 50 µM
44 | COc1nc2cc3cccnc3c(Cl)c2nc1-c1ccccc1 | > 100 µM
45 | O=c1c(Cc2ccccc2)nc2cc3cccnc3c(Cl)c2n1C1CCCCC1 | > 20 µM

tested on: Human poliovirus 1 strain Sabin; assay: Antiviral activity against Human poliovirus 1 strain Sabin 1 virus infected in african green monkey Vero-76 cells after 2 days by plaque reduction assay; assay type: functional, organism-based; details: Enterovirus C, 1, Vero 76, 48 h

Row | Compound | EC50
46 | COc1nc2cc3cccnc3c(Cl)c2nc1C(C)C | > 100 µM
47 | CCn1c(=O)c(-c2ccccc2)nc2c(Cl)c3ncccc3cc21 | > 60 µM
48 | CCOc1nc2cc3cccnc3c(Cl)c2nc1-c1ccccc1 | > 50 µM
49 | COc1nc2cc3cccnc3c(Cl)c2nc1-c1ccccc1 | 73 µM
50 | O=c1c(Cc2ccccc2)nc2cc3cccnc3c(Cl)c2n1C1CCCCC1 | > 20 µM

tested on: Respiratory syncytial virus; assay: Antiviral activity against RSVA2 ATCC VR-1540 infected in african green monkey Vero-76 cells after 5 days by plaque reduction assay; assay type: functional, organism-based; details: human respiratory syncytial virus, A2 ATCC VR-1540, Vero 76, 120 h

Row | Compound | EC50
51 | COc1nc2cc3cccnc3c(Cl)c2nc1C(C)C | > 100 µM
52 | CCn1c(=O)c(-c2ccccc2)nc2c(Cl)c3ncccc3cc21 | > 60 µM
53 | CCOc1nc2cc3cccnc3c(Cl)c2nc1-c1ccccc1 | > 50 µM
54 | COc1nc2cc3cccnc3c(Cl)c2nc1-c1ccccc1 | 9 µM
55 | O=c1c(Cc2ccccc2)nc2cc3cccnc3c(Cl)c2n1C1CCCCC1 | > 20 µM

tested on: Vesicular stomatitis virus; assay: Antiviral activity against VSV Indiana ATCC VR-158 infected in african green monkey Vero-76 cells after 2 days by plaque reduction assay; assay type: functional, organism-based; details: Indiana ATCC VR-158, Vero 76, 48 h

Row | Compound | EC50
56 | COc1nc2cc3cccnc3c(Cl)c2nc1C(C)C | > 100 µM
57 | CCn1c(=O)c(-c2ccccc2)nc2c(Cl)c3ncccc3cc21 | > 60 µM
58 | CCOc1nc2cc3cccnc3c(Cl)c2nc1-c1ccccc1 | > 50 µM
59 | COc1nc2cc3cccnc3c(Cl)c2nc1-c1ccccc1 | > 100 µM
60 | O=c1c(Cc2ccccc2)nc2cc3cccnc3c(Cl)c2n1C1CCCCC1 | > 20 µM

tested on: Vaccinia virus; assay: Antiviral activity against VV Elstree ATCC VR-1549 infected in african green monkey Vero-76 cells after 3 days by plaque reduction assay; assay type: functional, organism-based; details: Orthopoxvirus vaccinia, Elstree ATCC VR-1549, Vero 76, 72 h

Row | Compound | EC50
61 | COc1nc2cc3cccnc3c(Cl)c2nc1C(C)C | > 100 µM
62 | CCn1c(=O)c(-c2ccccc2)nc2c(Cl)c3ncccc3cc21 | > 60 µM
63 | CCOc1nc2cc3cccnc3c(Cl)c2nc1-c1ccccc1 | > 50 µM
64 | COc1nc2cc3cccnc3c(Cl)c2nc1-c1ccccc1 | > 100 µM
65 | O=c1c(Cc2ccccc2)nc2cc3cccnc3c(Cl)c2n1C1CCCCC1 | > 20 µM

tested on: Human alphaherpesvirus 1; assay: Antiviral activity against HSV-1 KOS ATCC VR- 1493 infected in african green monkey Vero-76 cells after 3 days by plaque reduction assay; assay type: functional, organism-based; details: Human alphaherpesvirus 1, KOS ATCC VR1493, Vero 76, 72 h

Row | Compound | EC50
66 | COc1nc2cc3cccnc3c(Cl)c2nc1C(C)C | > 100 µM
67 | CCn1c(=O)c(-c2ccccc2)nc2c(Cl)c3ncccc3cc21 | > 60 µM
68 | CCOc1nc2cc3cccnc3c(Cl)c2nc1-c1ccccc1 | > 50 µM
69 | COc1nc2cc3cccnc3c(Cl)c2nc1-c1ccccc1 | > 100 µM
70 | O=c1c(Cc2ccccc2)nc2cc3cccnc3c(Cl)c2n1C1CCCCC1 | > 20 µM
